MrgX1 PAM: allosterically activates human MrgX1 receptor signaling; Q96LB2; MrgX1-HEK293, Fluo-4 calcium flux, FDSS; stronger effect = higher value; B-score at 10 µM; 310,000 compounds, 0.63% hits; AID 588675;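 active = plate-corrected calcium response at least 3 library SD above typical, normal starting fluorescence, not activating the receptor alone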;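 note: compound read alongside a low EC10 to EC30 dose of BAM8-22 agonist; peak minus trough fluorescence over baseline measured at the second addition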
Target sequence (Q96LB2 whole entry, looked up): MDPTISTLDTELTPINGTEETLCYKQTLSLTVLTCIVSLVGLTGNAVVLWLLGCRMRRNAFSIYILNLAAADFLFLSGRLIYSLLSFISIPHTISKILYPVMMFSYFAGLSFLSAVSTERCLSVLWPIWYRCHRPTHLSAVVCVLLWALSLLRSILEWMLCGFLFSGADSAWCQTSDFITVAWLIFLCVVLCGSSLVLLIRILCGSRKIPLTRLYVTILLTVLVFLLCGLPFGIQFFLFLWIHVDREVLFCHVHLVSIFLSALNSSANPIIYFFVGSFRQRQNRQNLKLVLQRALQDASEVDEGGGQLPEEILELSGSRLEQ
MrgX1 ag: agonists of human MrgX1 receptor | Q96LB2 | B-score at 10 µM | MrgX1-HEK293 cells, Fluo-4 calcium fluorescence, agonist mode; stronger effect = higher value | 310,000 compounds, 0.44% hits | AID 588627;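 active = calcium response B-score plate-corrected fluorescence ratio at least 3 library SD, with starting fluorescence B-score inside 5 SD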
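System – MrgX1-expressing HEK293 cells · Incubation – cells plated overnight, dye loaded 0.5 h 37 °C, 0.5 h room temperature · Technique – kinetic Fluo-4 NW fluorescence of intracellular calcium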
RGS4 block: human RGS4 inhibition. 310,000 compounds, 0.45% hits. B-score at 10 µM. P49798. HEK293 M3R/RGS4 inducible, Fluo-4 calcium flux; stronger effect = higher value; triggered by carbachol at its EC20;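 active = B-score, a plate-corrected calcium signal, over three deviations above library mean, with baseline fluorescence within five deviations of library mean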;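 note: RGS4 expression induced by doxycycline in cells with stable M3 receptor; B-score is computed from the integrated fluorescence ratio over baseline after carbachol; higher B-score means a larger calcium signal and so more RGS4 inhibition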
Target sequence (P49798 whole entry, looked up): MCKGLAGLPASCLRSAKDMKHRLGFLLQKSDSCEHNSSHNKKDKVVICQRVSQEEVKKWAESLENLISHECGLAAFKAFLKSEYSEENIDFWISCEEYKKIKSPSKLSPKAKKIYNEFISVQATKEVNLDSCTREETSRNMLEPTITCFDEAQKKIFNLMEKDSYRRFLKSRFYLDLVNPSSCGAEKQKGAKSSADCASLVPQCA
MrgX1 antag: human MrgX1 receptor antagonism, primary screen. Q96LB2. MRGX1-HEK293 calcium flux, Fluo-4, BAM8-22 antagonism; stronger effect = lower value. B-score at 10 µM. 310,000 compounds, 1.3% hits. AID 588676;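 active = calcium-response B-score plate-corrected more than 3 library SD below zero, starting fluorescence within 5 deviations, no agonist response on first addition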;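 note: peak minus trough fluorescence over baseline after final BAM8-22 challenge near maximal dose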
RGS4 pot: RGS4 potentiation or activation | HEK293 M3R/inducible RGS4, carbachol calcium flux Fluo4; stronger effect = lower value | B-score at 10 µM | 310,000 compounds, 0.92% hits | AID 463111;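 active = B-score of the integrated calcium signal more than 4 SD below the library mean, with starting fluorescence not abnormally high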;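 note: negative B-score means reduced calcium response which marks RGS4 activation or potentiation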
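Detection: kinetic calcium fluorescence imaging with Fluo4-AM dye, 2 µM / Material: HEK293 cells with stable M3R and inducible RGS4 / Schedule: recording 10 s baseline at 1 Hz, 100 s post-agonist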
RGS4 activ val: RGS4 activation, validation assay | shares compounds with RGS4 pot | HEK293 M3R/RGS4 inducible, carbachol calcium flux Fluo4 | inhibition, % at 10 µM | 1,100 compounds, 89% hits | AID 602282;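 active = inhibition above 3 SD of the buffer control wells, cut at about 41% in these data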;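 note: signal is the integrated peak-minus-minimum Fluo4 fluorescence over baseline ratio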
RGS4 act ctr: activity in cells without induced RGS4 expression; shares compounds with RGS4 pot; 1,100 compounds, 82% hits; HEK293 M3R non-induced RGS4, Fluo4 calcium flux; after carbachol challenge at its EC90; inhibition, % at 10 µM;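 active = inhibition exceeding 3 SD of buffer-only control wells, cut at about 26% in these data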;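 note: percent drop in integrated peak-minus-baseline over baseline Fluo4 ratio after carbachol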
Hits are given with their value; - = inactive; . = no result shown. An excerpt weighted towards active compounds, which were near 3.5% of everything screened.

SMILES	MrgX1 PAM	MrgX1 ag	RGS4 block	MrgX1 antag	RGS4 pot	RGS4 activ val	RGS4 act ctr
COc1cc(C(=O)Oc2cccc(Nc3ncnc4ccccc34)c2)cc(OC)c1OC	-	-	-	-	-12	92	80
CN(C)Cc1ccccc1CCc1ccccc1	-	-	-	-	-8.3	78	42
COCCn1c(C)c(C)c(S(=O)(=O)c2ccccc2)c1N	-	-	-	-	-	.	.
O=C(NC1=NCCS1)c1cccc2ccccc12	-	-	-	-	-	.	.
COc1ccc(NC(=O)CN(C)C(=O)c2cc(-c3ccccc3)nc3ccccc23)cc1	-	-	-	-	-8.42	48.5	-
CC(=O)Nc1ccc(NC(=O)Nc2ccc3c(c2)N(C)C(=O)CS3)cc1	-	-	-	-	-	.	.
Cc1ccc(CN2CCN(Cc3ccccc3)C(CCO)C2)s1 (stereo unspecified)	-	-	-	-	-	.	.
Cc1cccc2sc(NNC(=O)c3cc(=O)c4ccccc4o3)nc12	-	-	-	-	-	.	.
Cc1cc(C)n2nc(SCc3nnc(SCCCCl)o3)nc2n1	-	-	-	-	-7.71	77.5	34.8
O=C(CCN1CCCCC1)c1ccccc1	-	-	-	-	-	.	.
CCCCCCNS(=O)(=O)c1ccc(Cl)s1	-	-	-	-	-10	43	84
O=C(OCn1ncc(Cl)c(Cl)c1=O)c1ccc(F)cc1	-	-	-	-	-	.	.
COc1ccc(-c2nnc3n2N=C(C)CS3)cc1OC	-	-	-	-	-	.	.
COC(=O)c1ccc(CN2CCCC(CCC(=O)NCc3ccc(C)o3)C2)cc1 (stereo unspecified)	-	-	-	-	-9	88	71
Cc1ccc(NC(=S)NC2CCSc3ccccc32)cc1C (stereo unspecified)	-	-	-	-	-8.8	92	93
COc1ccccc1N1CCN(C(=O)c2ccc3c(Cl)c4c(nc3c2)CCCC4)CC1	-	-	-	-	-9.74	86.5	78.8
Cc1ccccc1S(=O)(=O)Cc1ccc(C(=O)NCCCN2CCC(C)CC2)o1	-	-	-	-	-	.	.
CC(CN1CCOCC1)OC(=O)c1ccc2c(c1)OCCO2 (stereo unspecified)	-	-	-	-	-	.	.
Oc1ccc(C=Nc2cccc3ccccc23)c(O)c1	-	-	-	-	-	.	.
Cc1ccc(OCC(=O)Nc2ccc(CN3CCCCC3)cc2)c(C)c1	-	-	-	-	-9.9	66	84
CCn1c(SCC(=O)NC2CCCC2)nnc1C(C)C	-	-	-	-	-	.	.
CN1C2CCC1CC(OC(c1ccccc1)c1ccccc1)C2 (stereo unspecified)	-	-	-	-	-8.84	92.0	91.3
Cn1c(N2CCN(C(=O)Nc3ccc(F)cc3)CC2)nc2ccccc21	-	-	-	-	-	.	.
CCOC1=C/C(=C/c2c(N)n3nc(-c4ccccc4)sc3nc2=O)C=CC1=O	.	.	-	.	-12	65	33
CCOC(=O)c1ccc(Nc2cc(C)nc(C)c2C(=O)OCC)cc1	-	-	-	-	-8.42	57.5	83.8
SMILES	MrgX1 PAM	MrgX1 ag	RGS4 block	MrgX1 antag	RGS4 pot	RGS4 activ val	RGS4 act ctr
c1ccc(COc2ccc(OCCCN3CCCC3)cc2)cc1	-	-	-	-	-11	94	57
O=C(CSc1nc(-c2ccccc2Cl)ns1)c1ccc(Cl)cc1	-	-	-	-	-8.2	77	41
CCN(c1ccccc1)S(=O)(=O)c1ccc(OC)c(NC(=O)CCc2nc3ccccc3c(=O)[nH]2)c1	-	-	-	-	-7.9	85	56
c1ccc2c(c1)Cc1cc3ccccc3nc1-2	-	-	-	-	-	.	.
CN(C)C(=O)CSc1nnc(-c2cc(-c3cccs3)nc3ccccc23)o1	-	-	-	-	-8.28	76.0	45.3
Cc1cc(C)n2nc3ccccc3c2n1	-	-	-	-	-	.	.
O=C1CCSc2ccc(Cl)cc2N1Cc1ccc(Cl)cc1	-	-	-	-	-10.1	89.5	85.8
CN(C)C(C)(C)C#CCC(c1ccccc1)c1ccccc1	-	-	-	-	-8.2	90	59
NC(=O)CC(NC(=O)Cc1ccc(Cl)cc1)c1ccc(NC2CCCCCC2)c([N+](=O)[O-])c1 (stereo unspecified)	-	-	-	-	-	.	.
COc1ccc(C(CNC(=O)c2ccc(Cl)c(NC(=O)c3cccs3)c2)N2CCCC2)cc1 (stereo unspecified)	-	-	-	-	-12.5	89.0	52.3
Cc1oc(-c2ccccc2F)nc1CS(=O)(=O)CC(=O)NCCCN1CC(C)CC(C)C1 (stereo unspecified)	-	-	-	-	-	.	.
O=C(O)CCC(=O)Nc1sc2c(c1C(=O)NCc1ccccc1)CCCC2	-	-	-	-	-	.	.
CC1=CC(C)(C)N(C(=O)CCl)c2cc(C)ccc21	-	-	-	-	-	.	.
O=C1/C(=C/c2ccc(O)c(O)c2)SC(=S)N1Nc1ccccc1	.	.	-	.	-	.	.
CCN1CCN(c2ncnc3scc(-c4ccc(C)c(C)c4)c23)CC1	-	-	-	-	-9.2	92	87
CC(C)c1ccc(C(C(=O)NC2CCCC2)N(C(=O)c2csnn2)C2CC2)cc1 (stereo unspecified)	-	-	-	-	-	.	.
CC1=CC(C)(C)N(C(=O)CNC2CCCCC2)c2cc(C)ccc21	-	-	-	-	-8.5	94	97
CCN(CC)CCSc1nnc2c3cc(C)ccc3n(Cc3ccccc3)c2n1	-	-	-	-	-10.8	93.0	85.3
COc1cccc(C(=O)COC(=O)C(C)N2C(=O)C3C4C=CC(C4)C3C2=O)c1 (stereo unspecified)	-	-	-	-	-	.	.
COc1ccc(S(=O)(=O)Nc2ccccc2OC)cc1NC(=O)c1cc2ccccc2oc1=O	-	-	-	-	-	.	.
Cc1ccc(S(=O)(=O)N2CCC(C(=O)N/N=C/c3ccccc3[N+](=O)[O-])CC2)cc1	-	-	-	-	-	.	.
CC1=C(c2ccccc2)SC2=NCCN21	-	-	-	-	-9.7	75	31
c1ccc2sc(SCc3ccc(-c4nnco4)cc3)nc2c1	-	-	-	-	-	.	.
O=C(c1ccco1)N1CCN(c2nc(-c3ccc(F)cc3)cs2)CC1	-	-	-	-	-	.	.
